# According to paper PMC6500982 (Cancer Science, 2019):
# Assay: Safety and tolerability
# Type: in vivo, human
# In short: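 Patients (enrolled January 2015–February 2016) received oral test compound in four cohorts: 160, 320 or 480 mg QD, or 300 mg BID. Dosing continued until progression, unacceptable AEs or consent withdrawal. AEs were graded by CTCAE v4.0, alongside laboratory tests, vital signs and ECGs. The safety population was all patients receiving ≥1 dose.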
# [1] = Japanese patients with B‐cell NHL and CLL
smiles,measurement,setting,value
CC#CC(=O)N1CC[C@@H](n2c(=O)n(-c3ccc(Oc4ccccc4)cc3)c3c(N)ncnc32)C1 [tirabrutinib],"Myalgia, Any grade",320 mg QD N = 3,0 n (%)
same,"Myalgia, Grade ≥3",320 mg QD N = 3,0 n (%)
same,"Nasopharyngitis, Any grade",320 mg QD N = 3,0 n (%)
same,"Nasopharyngitis, Grade ≥3",320 mg QD N = 3,0 n (%)
same,"Nausea, Any grade",320 mg QD N = 3,0 n (%)
same,"Nausea, Grade ≥3",320 mg QD N = 3,0 n (%)
same,"Neutropenia, Any grade",320 mg QD N = 3,2 (66.7) n (%)
same,"Neutropenia, Grade ≥3",320 mg QD N = 3,2 (66.7) n (%)
same,"Pharyngitis, Any grade",320 mg QD N = 3,0 n (%)
same,"Pharyngitis, Grade ≥3",320 mg QD N = 3,0 n (%)
same,"Pyrexia, Any grade",320 mg QD N = 3,0 n (%)
same,"Pyrexia, Grade ≥3",320 mg QD N = 3,0 n (%)
same,"Rash, Any grade",320 mg QD N = 3,2 (66.7) n (%)
same,"Rash, Grade ≥3",320 mg QD N = 3,0 n (%)
same,"Thrombocytopenia, Any grade",320 mg QD N = 3,1 (33.3) n (%)
same,"Thrombocytopenia, Grade ≥3",320 mg QD N = 3,0 n (%)
same,"Upper respiratory tract inflammation, Any grade",320 mg QD N = 3,1 (33.3) n (%)
same,"Upper respiratory tract inflammation, Grade ≥3",320 mg QD N = 3,0 n (%)
same,"Vomiting, Any grade",320 mg QD N = 3,1 (33.3) n (%)
same,"Vomiting, Grade ≥3",320 mg QD N = 3,0 n (%)
same,"All AEs, Any grade",480 mg QD N = 4,4 (100.0) n (%)
same,"All AEs, Grade ≥3",480 mg QD N = 4,2 (50.0) n (%)
same,"Anemia, Any grade",480 mg QD N = 4,2 (50.0) n (%)
same,"Anemia, Grade ≥3",480 mg QD N = 4,1 (25.0) n (%)
same,"Arthralgia, Any grade",480 mg QD N = 4,0 n (%)
same,"Arthralgia, Grade ≥3",480 mg QD N = 4,0 n (%)
same,"Aspartate aminotransferase increased, Any grade",480 mg QD N = 4,1 (25.0) n (%)
same,"Aspartate aminotransferase increased, Grade ≥3",480 mg QD N = 4,0 n (%)
same,"Constipation, Any grade",480 mg QD N = 4,1 (25.0) n (%)
same,"Constipation, Grade ≥3",480 mg QD N = 4,0 n (%)
same,"Cystitis, Any grade",480 mg QD N = 4,0 n (%)
same,"Cystitis, Grade ≥3",480 mg QD N = 4,0 n (%)
same,"Diarrhea, Any grade",480 mg QD N = 4,0 n (%)
same,"Diarrhea, Grade ≥3",480 mg QD N = 4,0 n (%)
same,"Dysgeusia, Any grade",480 mg QD N = 4,1 (25.0) n (%)
same,"Dysgeusia, Grade ≥3",480 mg QD N = 4,0 n (%)
same,"Gamma‐glutamyltransferase increased, Any grade",480 mg QD N = 4,0 n (%)
same,"Gamma‐glutamyltransferase increased, Grade ≥3",480 mg QD N = 4,0 n (%)
same,"Headache, Any grade",480 mg QD N = 4,0 n (%)
same,"Headache, Grade ≥3",480 mg QD N = 4,0 n (%)
same,"Hypokalemia, Any grade",480 mg QD N = 4,2 (50.0) n (%)
same,"Hypokalemia, Grade ≥3",480 mg QD N = 4,0 n (%)
same,"Hypophosphatemia, Any grade",480 mg QD N = 4,2 (50.0) n (%)
same,"Hypophosphatemia, Grade ≥3",480 mg QD N = 4,1 (25.0) n (%)
same,"Insomnia, Any grade",480 mg QD N = 4,0 n (%)
same,"Insomnia, Grade ≥3",480 mg QD N = 4,0 n (%)
same,"Leukopenia, Any grade",480 mg QD N = 4,0 n (%)
same,"Leukopenia, Grade ≥3",480 mg QD N = 4,0 n (%)
same,"Lymphopenia, Any grade",480 mg QD N = 4,1 (25.0) n (%)
same,"Lymphopenia, Grade ≥3",480 mg QD N = 4,0 n (%)
same,"Malaise, Any grade",480 mg QD N = 4,1 (25.0) n (%)
same,"Malaise, Grade ≥3",480 mg QD N = 4,0 n (%)
same,"Myalgia, Any grade",480 mg QD N = 4,0 n (%)
same,"Myalgia, Grade ≥3",480 mg QD N = 4,0 n (%)
same,"Nasopharyngitis, Any grade",480 mg QD N = 4,0 n (%)
same,"Nasopharyngitis, Grade ≥3",480 mg QD N = 4,0 n (%)
same,"Nausea, Any grade",480 mg QD N = 4,1 (25.0) n (%)
same,"Nausea, Grade ≥3",480 mg QD N = 4,0 n (%)
same,"Neutropenia, Any grade",480 mg QD N = 4,1 (25.0) n (%)
same,"Neutropenia, Grade ≥3",480 mg QD N = 4,1 (25.0) n (%)
same,"Pharyngitis, Any grade",480 mg QD N = 4,0 n (%)
same,"Pharyngitis, Grade ≥3",480 mg QD N = 4,0 n (%)
same,"Pyrexia, Any grade",480 mg QD N = 4,0 n (%)
same,"Pyrexia, Grade ≥3",480 mg QD N = 4,0 n (%)
same,"Rash, Any grade",480 mg QD N = 4,2 (50.0) n (%)
same,"Rash, Grade ≥3",480 mg QD N = 4,0 n (%)
same,"Thrombocytopenia, Any grade",480 mg QD N = 4,1 (25.0) n (%)
same,"Thrombocytopenia, Grade ≥3",480 mg QD N = 4,0 n (%)
same,"Upper respiratory tract inflammation, Any grade",480 mg QD N = 4,0 n (%)
same,"Upper respiratory tract inflammation, Grade ≥3",480 mg QD N = 4,0 n (%)
same,"Vomiting, Any grade",480 mg QD N = 4,2 (50.0) n (%)
same,"Vomiting, Grade ≥3",480 mg QD N = 4,0 n (%)
same,Patients with DLT (grade 3 pneumonitis),"Cohort 4 (300 mg BID), WM patient",1 patient
same,Tolerability,[1],well tolerated
same,Tolerability confirmed up to (dose),[1],up to 300 mg BID
same,Tolerability,"Japanese patients with B‐cell NHL and CLL, listed as Tirabrutinib",generally well tolerated
same,Serious AEs reported as study drug‐related,"Mallory‐Weiss syndrome, de novo reactivation of HBV, acute myeloid leukemia, pneumonitis (1 patient each)",4
same,"All AEs, Any grade",Total (all cohorts) N = 17,17 (100.0) n (%)
same,"All AEs, Grade ≥3",Total (all cohorts) N = 17,8 (47.1) n (%)
same,"Anemia, Any grade",Total (all cohorts) N = 17,3 (17.6) n (%)
same,"Anemia, Grade ≥3",Total (all cohorts) N = 17,2 (11.8) n (%)
same,"Arthralgia, Any grade",Total (all cohorts) N = 17,3 (17.6) n (%)
same,"Arthralgia, Grade ≥3",Total (all cohorts) N = 17,0 n (%)
same,"Aspartate aminotransferase increased, Any grade",Total (all cohorts) N = 17,2 (11.8) n (%)
same,"Aspartate aminotransferase increased, Grade ≥3",Total (all cohorts) N = 17,0 n (%)
same,"Constipation, Any grade",Total (all cohorts) N = 17,3 (17.6) n (%)
same,"Constipation, Grade ≥3",Total (all cohorts) N = 17,0 n (%)
same,"Cystitis, Any grade",Total (all cohorts) N = 17,2 (11.8) n (%)
same,"Cystitis, Grade ≥3",Total (all cohorts) N = 17,0 n (%)
same,"Diarrhea, Any grade",Total (all cohorts) N = 17,3 (17.6) n (%)
same,"Diarrhea, Grade ≥3",Total (all cohorts) N = 17,0 n (%)
same,"Dysgeusia, Any grade",Total (all cohorts) N = 17,2 (11.8) n (%)
same,"Dysgeusia, Grade ≥3",Total (all cohorts) N = 17,0 n (%)
same,"Gamma‐glutamyltransferase increased, Any grade",Total (all cohorts) N = 17,2 (11.8) n (%)
same,"Gamma‐glutamyltransferase increased, Grade ≥3",Total (all cohorts) N = 17,0 n (%)
same,"Headache, Any grade",Total (all cohorts) N = 17,2 (11.8) n (%)
same,"Headache, Grade ≥3",Total (all cohorts) N = 17,0 n (%)
same,"Hypokalemia, Any grade",Total (all cohorts) N = 17,2 (11.8) n (%)
same,"Hypokalemia, Grade ≥3",Total (all cohorts) N = 17,0 n (%)
same,"Hypophosphatemia, Any grade",Total (all cohorts) N = 17,2 (11.8) n (%)
same,"Hypophosphatemia, Grade ≥3",Total (all cohorts) N = 17,1 (5.9) n (%)
same,"Insomnia, Any grade",Total (all cohorts) N = 17,3 (17.6) n (%)
same,"Insomnia, Grade ≥3",Total (all cohorts) N = 17,0 n (%)
same,"Leukopenia, Any grade",Total (all cohorts) N = 17,2 (11.8) n (%)
same,"Leukopenia, Grade ≥3",Total (all cohorts) N = 17,2 (11.8) n (%)
same,"Lymphopenia, Any grade",Total (all cohorts) N = 17,2 (11.8) n (%)
same,"Lymphopenia, Grade ≥3",Total (all cohorts) N = 17,1 (5.9) n (%)
same,"Malaise, Any grade",Total (all cohorts) N = 17,3 (17.6) n (%)
same,"Malaise, Grade ≥3",Total (all cohorts) N = 17,0 n (%)
same,"Myalgia, Any grade",Total (all cohorts) N = 17,2 (11.8) n (%)
same,"Myalgia, Grade ≥3",Total (all cohorts) N = 17,0 n (%)
same,"Nasopharyngitis, Any grade",Total (all cohorts) N = 17,2 (11.8) n (%)
same,"Nasopharyngitis, Grade ≥3",Total (all cohorts) N = 17,0 n (%)
same,"Nausea, Any grade",Total (all cohorts) N = 17,3 (17.6) n (%)
same,"Nausea, Grade ≥3",Total (all cohorts) N = 17,0 n (%)
same,"Neutropenia, Any grade",Total (all cohorts) N = 17,4 (23.5) n (%)
same,"Neutropenia, Grade ≥3",Total (all cohorts) N = 17,4 (23.5) n (%)
same,"Pharyngitis, Any grade",Total (all cohorts) N = 17,2 (11.8) n (%)
same,"Pharyngitis, Grade ≥3",Total (all cohorts) N = 17,0 n (%)
same,"Pyrexia, Any grade",Total (all cohorts) N = 17,2 (11.8) n (%)
same,"Pyrexia, Grade ≥3",Total (all cohorts) N = 17,0 n (%)
same,"Rash, Any grade",Total (all cohorts) N = 17,6 (35.3) n (%)
same,"Rash, Grade ≥3",Total (all cohorts) N = 17,0 n (%)
same,"Thrombocytopenia, Any grade",Total (all cohorts) N = 17,2 (11.8) n (%)
same,"Thrombocytopenia, Grade ≥3",Total (all cohorts) N = 17,0 n (%)
same,"Upper respiratory tract inflammation, Any grade",Total (all cohorts) N = 17,2 (11.8) n (%)
same,"Upper respiratory tract inflammation, Grade ≥3",Total (all cohorts) N = 17,0 n (%)
same,"Vomiting, Any grade",Total (all cohorts) N = 17,5 (29.4) n (%)
same,"Vomiting, Grade ≥3",Total (all cohorts) N = 17,0 n (%)
same,Tirabrutinib‐induced lymphocytosis,all patients,no tirabrutinib‐induced lymphocytosis observed
same,"Anemia, grade ≥3 (grade 3 or 4)",all patients N = 17,11.8%
same,"Leukopenia, grade ≥3 (grade 3 or 4)",all patients N = 17,11.8%
same,"Neutropenia, grade ≥3 (grade 3 or 4)",all patients N = 17,23.5%
same,Patients who developed grade ≥3 AEs,all patients N = 17,47.1%
same,Patients with serious AEs,all patients N = 17,7 patients
same,Maximum tolerated dose (MTD),"cohorts 160, 320, 480 mg QD and 300 mg BID",not reached
